Laboratory results taken from ChEMBL document CHEMBL4229344 (Eur J Med Chem, 2018).
Calls of active or inactive are those of the source. The rule behind the calls is not given here.

Legend:
[1] = molecular target: Ephrin type-B receptor 1 (Homo sapiens) (UniProt P54762); experiment: Binding affinity to wild-type human partial length EPHB1 (P589 to T911 residues) expressed in bacterial expression system assessed as residual binding level at 1 uM by Kinomescan method relative to control
[2] = tested on: Tyrosine-protein kinase ABL1 (Homo sapiens), P00519 [H396P]; experiment: Binding affinity to human phosphorylated ABL1 H396P mutant (S229 to K512 residues) expressed in mammalian expression system assessed as residual binding level at 1 uM by Kinomescan method relative to control
Procedure, shortened: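 Single-concentration (1 μM) competition-binding screen run by KINOMEscan against a panel of 468 purified kinases and mutants. The read-out is the relative binding activity of the test compound to each kinase.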

[3] = molecular target: Mitogen-activated protein kinase kinase kinase 12 (DLK/MAP3K12) (Homo sapiens) (UniProt Q12852); experiment: Binding affinity to wild-type human full length DLK (M1 to P859 residues) expressed in mammalian expression system assessed as residual binding level at 1 uM by Kinomescan method relative to control
Chain of Mitogen-activated protein kinase kinase kinase 12 (DLK/MAP3K12) (Homo sapiens) (Q12852 whole entry, looked up, the tested form may be a part): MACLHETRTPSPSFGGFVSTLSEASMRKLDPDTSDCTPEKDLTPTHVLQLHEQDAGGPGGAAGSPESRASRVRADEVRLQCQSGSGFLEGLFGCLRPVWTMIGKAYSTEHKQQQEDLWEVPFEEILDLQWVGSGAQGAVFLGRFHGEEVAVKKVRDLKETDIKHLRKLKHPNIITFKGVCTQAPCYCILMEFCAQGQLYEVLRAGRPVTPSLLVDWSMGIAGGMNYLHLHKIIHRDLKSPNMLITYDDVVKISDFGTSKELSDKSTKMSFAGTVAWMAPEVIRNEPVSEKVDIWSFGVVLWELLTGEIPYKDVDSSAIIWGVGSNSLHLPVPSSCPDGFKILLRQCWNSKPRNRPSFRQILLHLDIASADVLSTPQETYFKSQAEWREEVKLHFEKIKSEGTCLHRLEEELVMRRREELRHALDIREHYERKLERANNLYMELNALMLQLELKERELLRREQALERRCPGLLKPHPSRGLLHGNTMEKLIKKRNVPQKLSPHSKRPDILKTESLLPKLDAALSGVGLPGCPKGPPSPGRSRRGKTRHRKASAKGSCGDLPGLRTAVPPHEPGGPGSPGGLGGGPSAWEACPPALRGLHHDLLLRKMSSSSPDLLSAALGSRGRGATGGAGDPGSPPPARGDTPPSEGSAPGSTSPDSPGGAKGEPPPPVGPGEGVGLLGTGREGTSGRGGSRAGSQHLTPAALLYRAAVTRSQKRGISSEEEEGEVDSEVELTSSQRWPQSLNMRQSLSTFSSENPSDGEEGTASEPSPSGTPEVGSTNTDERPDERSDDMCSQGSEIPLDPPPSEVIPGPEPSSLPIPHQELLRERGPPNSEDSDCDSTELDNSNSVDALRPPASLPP

[4] = molecular target: Ribosomal protein S6 kinase alpha-3 (Homo sapiens) (UniProt P51812); experiment: Binding affinity to wild-type human partial length C-terminal RSK2 kinase domain 2 (V402 to S715 residues) expressed in mammalian expression system assessed as residual binding level at 1 uM by Kinomescan method relative to control
[5] = tested on: Mast/stem cell growth factor receptor Kit (Homo sapiens), P10721 [D816V]; experiment: Binding affinity to human partial length KIT D816V mutant (I571 to D952 residues) expressed in bacterial expression system assessed as residual binding level at 1 uM by Kinomescan method relative to control
Chain of Mast/stem cell growth factor receptor Kit (Homo sapiens), P10721 [D816V] (P10721 whole entry D816V, the tested form may be a part): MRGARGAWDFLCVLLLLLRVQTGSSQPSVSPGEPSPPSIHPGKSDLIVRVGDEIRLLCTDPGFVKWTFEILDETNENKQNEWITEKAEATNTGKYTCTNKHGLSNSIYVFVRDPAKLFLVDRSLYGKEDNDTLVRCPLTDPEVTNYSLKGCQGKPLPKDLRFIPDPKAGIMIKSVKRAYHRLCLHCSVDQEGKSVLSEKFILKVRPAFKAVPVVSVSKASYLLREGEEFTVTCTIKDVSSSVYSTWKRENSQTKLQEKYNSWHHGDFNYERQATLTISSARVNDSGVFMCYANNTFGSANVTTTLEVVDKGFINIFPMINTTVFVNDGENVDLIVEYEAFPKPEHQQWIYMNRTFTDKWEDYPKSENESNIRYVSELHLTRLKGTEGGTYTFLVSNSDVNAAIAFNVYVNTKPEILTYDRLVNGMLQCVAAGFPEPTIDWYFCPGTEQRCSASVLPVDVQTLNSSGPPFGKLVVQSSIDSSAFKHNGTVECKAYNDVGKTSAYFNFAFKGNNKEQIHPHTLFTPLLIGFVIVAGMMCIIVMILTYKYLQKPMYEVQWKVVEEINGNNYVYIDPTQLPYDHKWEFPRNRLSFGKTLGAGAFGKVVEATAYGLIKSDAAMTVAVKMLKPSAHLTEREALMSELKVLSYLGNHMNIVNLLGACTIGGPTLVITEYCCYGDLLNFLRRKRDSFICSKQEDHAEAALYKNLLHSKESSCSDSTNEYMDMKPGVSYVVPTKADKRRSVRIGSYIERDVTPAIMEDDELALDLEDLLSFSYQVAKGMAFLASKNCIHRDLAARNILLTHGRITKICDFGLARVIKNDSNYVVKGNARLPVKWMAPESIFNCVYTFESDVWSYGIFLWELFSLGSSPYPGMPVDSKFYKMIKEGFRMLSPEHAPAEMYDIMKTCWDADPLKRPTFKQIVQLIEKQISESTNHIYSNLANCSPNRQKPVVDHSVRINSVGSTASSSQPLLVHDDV
Procedure, shortened: (§1)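 Kinome-wide single-concentration binding screen (KINOMEscan) at 1 μM against a panel of 468 purified kinases and mutants. Read-out is relative binding of each kinase compared with control. Selectivity across the panel was summarised as an S(10) score.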

[6] = molecular target: Maternal embryonic leucine zipper kinase (Homo sapiens) (UniProt Q14680); experiment: Binding affinity to wild-type human full length MELK (M1 to V651 residues) expressed in bacterial expression system assessed as residual binding level at 1 uM by Kinomescan method relative to control
Chain of Maternal embryonic leucine zipper kinase (Homo sapiens) (Q14680 whole entry, looked up, the tested form may be a part): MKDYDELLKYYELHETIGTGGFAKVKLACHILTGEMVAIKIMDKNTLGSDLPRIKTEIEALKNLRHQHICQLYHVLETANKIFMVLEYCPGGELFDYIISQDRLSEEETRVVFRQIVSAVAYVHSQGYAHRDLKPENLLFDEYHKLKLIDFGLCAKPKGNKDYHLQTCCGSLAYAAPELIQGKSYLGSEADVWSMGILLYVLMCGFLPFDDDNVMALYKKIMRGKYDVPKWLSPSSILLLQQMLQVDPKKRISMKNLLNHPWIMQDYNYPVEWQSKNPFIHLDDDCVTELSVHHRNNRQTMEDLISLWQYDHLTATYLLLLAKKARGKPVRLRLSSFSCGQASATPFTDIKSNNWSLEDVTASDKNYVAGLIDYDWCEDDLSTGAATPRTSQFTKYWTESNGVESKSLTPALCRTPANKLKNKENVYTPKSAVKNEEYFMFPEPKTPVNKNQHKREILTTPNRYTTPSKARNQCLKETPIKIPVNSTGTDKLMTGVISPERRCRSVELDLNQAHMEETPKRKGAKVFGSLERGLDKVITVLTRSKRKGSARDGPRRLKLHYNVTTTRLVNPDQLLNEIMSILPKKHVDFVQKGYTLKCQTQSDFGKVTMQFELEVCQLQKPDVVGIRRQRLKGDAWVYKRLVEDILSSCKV
Procedure, shortened: (§2)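 KINOMEscan competition binding against 468 purified kinases/mutants, test compound at 1 µM; residual binding relative to control.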

[7] = tested on: Tyrosine-protein kinase ABL1 (Homo sapiens), P00519 [H396P]; experiment: Binding affinity to human non-phosphorylated ABL1 H396P mutant (S229 to K512 residues) expressed in mammalian expression system assessed as residual binding level at 1 uM by Kinomescan method relative to control; procedure, shortened: as §1
[8] = molecular target: Mitogen-activated protein kinase kinase kinase 9 (Homo sapiens) (UniProt P80192); experiment: Binding affinity to wild-type human partial length MLK1 (V88 to W426 residues) expressed in bacterial expression system assessed as residual binding level at 1 uM by Kinomescan method relative to control
Chain of Mitogen-activated protein kinase kinase kinase 9 (Homo sapiens) (P80192 whole entry, looked up, the tested form may be a part): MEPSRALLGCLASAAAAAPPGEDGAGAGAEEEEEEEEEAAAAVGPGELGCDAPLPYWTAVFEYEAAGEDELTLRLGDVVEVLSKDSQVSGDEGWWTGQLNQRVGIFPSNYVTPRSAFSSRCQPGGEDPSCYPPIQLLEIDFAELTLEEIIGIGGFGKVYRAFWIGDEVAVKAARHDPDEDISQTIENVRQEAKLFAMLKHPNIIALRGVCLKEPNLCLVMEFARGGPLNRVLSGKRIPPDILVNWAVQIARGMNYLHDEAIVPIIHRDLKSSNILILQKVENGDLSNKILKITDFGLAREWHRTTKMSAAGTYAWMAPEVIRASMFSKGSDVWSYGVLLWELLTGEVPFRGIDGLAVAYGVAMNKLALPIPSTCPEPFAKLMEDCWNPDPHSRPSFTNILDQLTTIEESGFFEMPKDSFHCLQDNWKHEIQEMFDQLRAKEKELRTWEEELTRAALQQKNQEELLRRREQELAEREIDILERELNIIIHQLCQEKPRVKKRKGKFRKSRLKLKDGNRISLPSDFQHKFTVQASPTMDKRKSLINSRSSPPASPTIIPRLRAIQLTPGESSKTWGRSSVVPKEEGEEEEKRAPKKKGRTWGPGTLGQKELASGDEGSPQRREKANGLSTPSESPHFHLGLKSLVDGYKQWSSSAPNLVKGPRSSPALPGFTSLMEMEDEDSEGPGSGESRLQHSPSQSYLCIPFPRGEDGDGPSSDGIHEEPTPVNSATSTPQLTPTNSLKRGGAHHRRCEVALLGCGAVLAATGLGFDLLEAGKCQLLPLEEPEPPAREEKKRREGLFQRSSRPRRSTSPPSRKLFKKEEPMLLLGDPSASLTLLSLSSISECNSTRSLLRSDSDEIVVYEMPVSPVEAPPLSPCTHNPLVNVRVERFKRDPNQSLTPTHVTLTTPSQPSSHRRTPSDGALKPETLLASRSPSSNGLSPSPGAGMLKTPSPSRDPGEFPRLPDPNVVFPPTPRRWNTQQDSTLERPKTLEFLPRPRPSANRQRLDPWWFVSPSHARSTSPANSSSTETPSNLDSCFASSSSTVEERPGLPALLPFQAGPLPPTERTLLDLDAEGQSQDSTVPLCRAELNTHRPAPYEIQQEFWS

[9] = molecular target: Myotonin-protein kinase (Homo sapiens) (UniProt Q09013); experiment: Binding affinity to wild-type human partial length DMPK (V47 to V415 residues) expressed in bacterial expression system assessed as residual binding level at 1 uM by Kinomescan method relative to control
Procedure, shortened: (§3)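 Kinome-wide competition binding screen against a panel of 468 purified kinases/mutants, with the test compound at a single concentration of 1 μM. Read-out is the relative binding activity of each kinase in the presence of compound.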

[10] = tested on: Epidermal growth factor receptor (Homo sapiens), P00533 [L858R]; experiment: Binding affinity to human partial length EGFR L858R mutant (R669 to V1011 residues) expressed in bacterial expression system assessed as residual binding level at 1 uM by Kinomescan method relative to control; procedure, shortened: as §1
[11] = molecular target: Serine/threonine-protein kinase 25 (Homo sapiens) (UniProt O00506); experiment: Binding affinity to wild-type human partial length YSK1 (V14 to H295 residues) expressed in bacterial expression system assessed as residual binding level at 1 uM by Kinomescan method relative to control
[12] = molecular target: Serine/threonine-protein kinase 24 (Homo sapiens) (UniProt Q9Y6E0); experiment: Binding affinity to wild-type human partial length MST3 (A30 to S311 residues) expressed in bacterial expression system assessed as residual binding level at 1 uM by Kinomescan method relative to control
Chain of Serine/threonine-protein kinase 24 (Homo sapiens) (Q9Y6E0 whole entry, looked up, the tested form may be a part): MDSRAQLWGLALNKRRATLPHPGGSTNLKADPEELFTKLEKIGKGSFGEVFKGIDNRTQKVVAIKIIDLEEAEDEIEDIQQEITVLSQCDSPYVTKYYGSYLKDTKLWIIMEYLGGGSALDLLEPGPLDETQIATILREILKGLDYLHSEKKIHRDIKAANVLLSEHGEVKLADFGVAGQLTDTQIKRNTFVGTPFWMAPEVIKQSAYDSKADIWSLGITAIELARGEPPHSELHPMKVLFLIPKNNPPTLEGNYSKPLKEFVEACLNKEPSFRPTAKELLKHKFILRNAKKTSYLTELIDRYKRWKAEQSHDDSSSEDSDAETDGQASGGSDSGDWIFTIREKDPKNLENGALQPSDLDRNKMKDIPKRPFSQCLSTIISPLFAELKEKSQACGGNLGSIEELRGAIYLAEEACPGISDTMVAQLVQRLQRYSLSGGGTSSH

[13] = molecular target: MAP kinase-activated protein kinase 2 (Homo sapiens) (UniProt P49137); experiment: Binding affinity to wild-type human partial length MAPKAPK2 (V48 to D345 residues) expressed in bacterial expression system assessed as residual binding level at 1 uM by Kinomescan method relative to control; procedure, shortened: as §3
Chain of MAP kinase-activated protein kinase 2 (Homo sapiens) (P49137 whole entry, looked up, the tested form may be a part): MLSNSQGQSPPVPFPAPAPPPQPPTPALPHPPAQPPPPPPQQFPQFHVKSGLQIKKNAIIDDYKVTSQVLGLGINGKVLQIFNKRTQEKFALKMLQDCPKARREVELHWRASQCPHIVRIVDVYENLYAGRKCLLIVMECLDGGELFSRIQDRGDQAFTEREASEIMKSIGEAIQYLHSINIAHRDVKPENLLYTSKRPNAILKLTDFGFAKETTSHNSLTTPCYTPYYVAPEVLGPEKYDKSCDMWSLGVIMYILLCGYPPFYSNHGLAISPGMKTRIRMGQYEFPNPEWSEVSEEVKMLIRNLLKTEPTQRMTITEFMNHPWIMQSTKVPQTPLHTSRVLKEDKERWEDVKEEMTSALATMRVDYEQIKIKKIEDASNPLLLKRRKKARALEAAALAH

[14] = Cmax in Sprague-Dawley rat at 1 mg/kg, iv; type: ADME, organism-based; parameters: dose 1 mg/kg, route intravenous; settings: in vivo
Procedure, shortened: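 Male Sprague-Dawley rats, 6–8 weeks old and fasted overnight, dosed IV at 1 mg/kg or PO at 10 mg/kg. Formulation was 5% DMSO/40% PEG400/55% saline (1 mg/mL). Jugular blood collected on heparin from 1 min to 8 h (IV) or 5 min to 24 h (PO). Plasma separated by centrifugation at 2–8 °C and stored at −80 °C.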

[15] = molecular target: Serine/threonine-protein kinase Nek3 (Homo sapiens) (UniProt P51956); experiment: Binding affinity to wild-type human full length NEK3 (M1 to R506 residues) expressed in mammalian expression system assessed as residual binding level at 1 uM by Kinomescan method relative to control; procedure, shortened: as §2
Chain of Serine/threonine-protein kinase Nek3 (Homo sapiens) (P51956 whole entry, the tested form may be a part): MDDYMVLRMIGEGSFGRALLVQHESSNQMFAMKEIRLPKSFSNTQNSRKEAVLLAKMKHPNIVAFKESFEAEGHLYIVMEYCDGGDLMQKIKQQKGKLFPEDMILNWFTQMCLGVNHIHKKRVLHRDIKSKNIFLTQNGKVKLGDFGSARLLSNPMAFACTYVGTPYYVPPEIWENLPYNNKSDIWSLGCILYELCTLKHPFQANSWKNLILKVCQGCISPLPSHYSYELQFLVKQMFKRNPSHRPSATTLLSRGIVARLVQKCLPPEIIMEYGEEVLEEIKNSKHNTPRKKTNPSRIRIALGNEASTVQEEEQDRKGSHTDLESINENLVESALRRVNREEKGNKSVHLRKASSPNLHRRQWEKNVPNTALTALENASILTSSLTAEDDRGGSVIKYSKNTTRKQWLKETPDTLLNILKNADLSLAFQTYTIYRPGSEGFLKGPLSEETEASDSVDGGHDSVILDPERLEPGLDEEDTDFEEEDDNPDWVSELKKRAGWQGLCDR

EOL1 [16] = experiment: Induction of apoptosis in human EOL-1 cells assessed as cleaved caspase3 expression level at 3 to 100 nM after 24 hrs by Western blot analysis; type: functional, cell-based
Procedure, shortened: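 Cells exposed to compound or DMSO for the stated periods, then lysed and immunoblotted for PARP and caspase-3 cleavage, with β-actin as loading control. NCI-H1703 stimulation used PDGF AA at 100 ng/mL.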

EOL1 [17] = experiment: Cell cycle arrest in human EOL-1 cells assessed as accumulation at G0/G1 phase at 0.01 to 0.3 uM after 12 hrs by propidium iodide/RNase staining-based flow cytometric analysis; type: functional
Procedure, shortened: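 Cells treated with compound or DMSO for the stated periods, fixed overnight in 70% cold ethanol at −20 °C, stained with PI/RNase buffer, then analysed by flow cytometry for cell-cycle distribution. For NCI-H1703 stimulation, PDGF AA was used at 100 ng/mL.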

[18] = molecular target: Tyrosine-protein kinase CSK (Homo sapiens) (UniProt P41240); experiment: Binding affinity to wild-type human full length CSK (M1 to L450 residues) expressed in bacterial expression system assessed as residual binding level at 1 uM by Kinomescan method relative to control; procedure, shortened: as §2
[19] = tested on: Receptor-type tyrosine-protein kinase FLT3 (Homo sapiens), P36888 [N841I]; experiment: Binding affinity to human partial length FLT3 N841I mutant (V592 to Y969 residues) expressed in bacterial expression system assessed as residual binding level at 1 uM by Kinomescan method relative to control; procedure, shortened: as §1
[20] = molecular target: Cyclin-dependent kinase 7 (Homo sapiens) (UniProt P50613); experiment: Binding affinity to wild-type human full length CDK7 (M1 to L344 residues) expressed in mammalian expression system assessed as residual binding level at 1 uM by Kinomescan method relative to control; procedure, shortened: as §2

`Cc1ccc(NC(=O)c2ccc(CN(CCN(C)C)C(=O)c3cccnc3)cc2)cc1Nc1nccc(-c2cccnc2)n1` gave an Activity [1] of 100%, an Activity [2] of 97% and an Activity [3] of 93%. It also gave an Activity [4] of 100%, an Activity [5] of 88% and an Activity [6] of 84%. It also gave an Activity [7] of 69%, an Activity [8] of 88% and an Activity [9] of 89%. The Activity [10] was 100%, the Activity [11] was 100% and the Activity [12] was 100%. For the same compound, the Activity [13] was 92%, the Cmax [14] was 4590 ng/mL and the Activity [15] was 73%. For the same compound, the Activity (EOL1 [16]) was “Active”, the Activity (EOL1 [17]) was “Active” and the Activity [18] was 92%. It also gave an Activity [19] of 100% and an Activity [20] of 91%.
